The source made the active and inactive calls. No cut-off for these calls is given here.
Experiments:
A549 [1] = assay: Downregulation of E2F1 protein expression in human A549 cells at 0.1 uM by Western blotting analysis; assay type: functional, cell-based; conditions: TDE = time-dependent effect
In short: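 A549 cells treated with 0.1 μM largazole over a time course, or with a range of concentrations for 12 h. Lysates Western blotted for E2F1.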

[2] = molecular target: Transcription factor E2F1 (Homo sapiens) (UniProt Q01094); assay: Induction of E2F1 degradation in human 16HBE cells at 0.1 uM after 12 to 24 hrs by Western blotting analysis; assay type: cell-based
In short: (§1)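 Each cell line (16-HBE, 95D, L78, H1975, H460) treated with 0.1 μM largazole for indicated times. Lysates Western blotted for E2F1.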

A549 [3] = assay: Upregulation of p21 protein expression in human A549 cells at 0.1 uM after 6 hrs by Western blotting analysis; assay type: functional, cell-based
In short: (§2)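 A549 cells exposed to 0.1 μM over a time course, then lysed and Western blotted for G1 regulators including p21 and p27.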

NCI-H460 [4] = assay: Cell cycle arrest in human NCI-H460 cells assessed as accumulation at G2 phase at 0.1 uM after 24 hrs by propidium iodide staining-based flow cytometric analysis (reference value: 9.5%); assay type: functional
[5] = molecular target: Transcription factor E2F1 (Homo sapiens) (UniProt Q01094); assay: Induction of E2F1 translocation from nucleus to cytoplasm in human A549 cells at 0.1 uM after 12 to 24 hrs by DAPI staining-based immunofluorescence analysis; assay type: cell-based
In short: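 A549 cells given 0.1 μM largazole for 12 to 24 h. Immunofluorescence with anti-E2F1 antibody, nuclei counterstained with DAPI.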

[6] = Cytotoxicity against human SPCA1 cells after 48 hrs by CCK-8 assay; assay type: functional, cell-based; conditions: SPCA1, 48 h
In short: (§3)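 Cells treated with a range of largazole concentrations for 48 h. Proliferation read by CCK-8 assay; IC50 derived from the concentration series.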

[7] = molecular target: T1, Retinoblastoma-associated protein (Homo sapiens) (UniProt P06400); assay: Dephosphorylation of Rb in human A549 cells at 0.1 uM after 6 to 12 hrs by Western blotting analysis; assay type: cell-based
T1 sequence (whole entry): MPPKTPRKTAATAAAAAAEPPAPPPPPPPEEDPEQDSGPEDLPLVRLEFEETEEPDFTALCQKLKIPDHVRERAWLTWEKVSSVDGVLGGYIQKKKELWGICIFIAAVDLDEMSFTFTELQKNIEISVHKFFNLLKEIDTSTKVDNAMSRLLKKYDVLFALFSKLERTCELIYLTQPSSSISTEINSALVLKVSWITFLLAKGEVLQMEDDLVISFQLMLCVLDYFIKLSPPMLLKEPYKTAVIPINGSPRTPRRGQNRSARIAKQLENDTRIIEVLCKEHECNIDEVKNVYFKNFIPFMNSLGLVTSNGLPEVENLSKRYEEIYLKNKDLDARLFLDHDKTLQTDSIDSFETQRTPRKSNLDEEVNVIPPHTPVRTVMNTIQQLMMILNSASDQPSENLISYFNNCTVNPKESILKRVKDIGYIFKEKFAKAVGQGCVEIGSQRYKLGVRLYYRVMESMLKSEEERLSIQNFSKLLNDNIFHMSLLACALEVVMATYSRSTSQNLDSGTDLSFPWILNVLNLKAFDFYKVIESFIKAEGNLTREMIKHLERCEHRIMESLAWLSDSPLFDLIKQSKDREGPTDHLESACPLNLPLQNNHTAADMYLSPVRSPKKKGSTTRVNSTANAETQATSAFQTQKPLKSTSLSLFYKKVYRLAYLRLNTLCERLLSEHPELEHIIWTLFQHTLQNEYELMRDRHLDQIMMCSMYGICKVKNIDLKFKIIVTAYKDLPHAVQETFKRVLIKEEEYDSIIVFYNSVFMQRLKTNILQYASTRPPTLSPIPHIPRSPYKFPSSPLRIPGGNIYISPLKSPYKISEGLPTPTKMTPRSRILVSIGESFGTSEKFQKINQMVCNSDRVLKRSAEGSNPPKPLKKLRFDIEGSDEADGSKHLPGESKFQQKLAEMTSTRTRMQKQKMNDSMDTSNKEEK

A549 [8] = assay: Upregulation of p27 protein expression in human A549 cells at 0.1 uM after 12 hrs by Western blotting analysis; assay type: functional, cell-based; in short: as §2
NCI-H460 [9] = assay: Cell cycle arrest in human NCI-H460 cells assessed as accumulation at G2 phase at 0.06 uM after 24 hrs by propidium iodide staining-based flow cytometric analysis (reference value: 9.5%); assay type: functional
NCI-H1975 = assay: Cytotoxicity against human NCI-H1975 cells after 48 hrs by CCK-8 assay; assay type: functional, cell-based; conditions: NCI-H1975, 48 h; in short: as §3
A549 [10] = assay: Growth inhibition of human A549 cells at 0.1 uM after 24 to 48 hrs by trypan blue exclusion assay; assay type: functional, cell-based
In short: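 Cells treated with largazole for indicated times. Viability evaluated by trypan blue exclusion.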

[11] = molecular target: Transcription factor E2F1 (Homo sapiens) (UniProt Q01094); assay: Induction of E2F1 degradation in human 95-D cells at 0.1 uM after 12 to 24 hrs by Western blotting analysis; assay type: cell-based; in short: as §1
A549 [12] = assay: Induction of apoptosis in human A549 cells assessed as increase in cleaved caspase-3 level at 0.1 uM after 48 hrs by Western blotting analysis; assay type: functional, cell-based
In short: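 A549 cells exposed to 0.1 μM for a time course, then lysed and Western blotted. Read-outs are pro- and cleaved caspase-9, pro- and active caspase-3, and cleaved PARP.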

[13] = molecular target: Histone deacetylase 1 (Homo sapiens) (UniProt Q13547); conditions: NCI-H460, 0.1 uM
[14] = molecular target: Histone deacetylase 1 (Homo sapiens) (UniProt Q13547); conditions: NCI-H1975, 0.1 uM
[15] = molecular target: Histone deacetylase 1 (Homo sapiens) (UniProt Q13547); conditions: A549, 0.1 uM
A549 [16] = assay: Induction of apoptosis in human A549 cells at 0.3 to 1 uM after 48 hrs by Annexin V and propidium iodide staining-based flow cytometric analysis relative to control; assay type: functional
In short: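 A549 cells treated for 48 h at 0.3 to 1 μM, stained with Annexin V/PI and analysed by flow cytometry for the apoptotic fraction.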

A549 [17] = assay: Cell cycle arrest in human A549 cells assessed as accumulation at S phase at 0.06 uM after 24 hrs by propidium iodide staining-based flow cytometric analysis (reference value: 48%); assay type: functional
[18] = molecular target: T1, Retinoblastoma-associated protein (Homo sapiens); assay: Dephosphorylation of Rb in human A549 cells assessed as increase in Rb-E2F1 interaction at 0.1 uM after 8 hrs by immunoprecipitation and Western blotting analysis; assay type: cell-based
In short: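 A549 cells treated with 0.1 μM largazole for 8 h and lysed. Lysates immunoprecipitated, then Western blotted with the indicated antibodies.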

[19] = molecular target: Transcription factor E2F1 (Homo sapiens) (UniProt Q01094); assay: Induction of E2F1 degradation in human A549 cells at 0.1 uM after 12 hrs by Western blotting analysis in presence of proteasome inhibitor bortezomib; assay type: cell-based
In short: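 A549 cells pretreated 2 h with bortezomib (100 nM) or MG-132 (10 μM), then given largazole 0.1 μM for a further 12 h. Lysates Western blotted for E2F1.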

[20] = molecular target: Transcription factor E2F1 (Homo sapiens) (UniProt Q01094); assay: Induction of E2F1 ubiquitination in human A549 cells at 0.1 uM after 8 hrs by immunoprecipitation and Western blotting analysis; assay type: cell-based
In short: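 Lysates of A549 cells given 0.1 μM largazole for 8 h were immunoprecipitated with anti-E2F1 and probed by Western blot with anti-ubiquitin.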

[21] = Cytotoxicity against human H466 cells after 48 hrs by CCK-8 assay; assay type: functional, cell-based; conditions: H466, 48 h; in short: as §3

Sequence of Histone deacetylase 1 (Homo sapiens) (Q13547 whole entry): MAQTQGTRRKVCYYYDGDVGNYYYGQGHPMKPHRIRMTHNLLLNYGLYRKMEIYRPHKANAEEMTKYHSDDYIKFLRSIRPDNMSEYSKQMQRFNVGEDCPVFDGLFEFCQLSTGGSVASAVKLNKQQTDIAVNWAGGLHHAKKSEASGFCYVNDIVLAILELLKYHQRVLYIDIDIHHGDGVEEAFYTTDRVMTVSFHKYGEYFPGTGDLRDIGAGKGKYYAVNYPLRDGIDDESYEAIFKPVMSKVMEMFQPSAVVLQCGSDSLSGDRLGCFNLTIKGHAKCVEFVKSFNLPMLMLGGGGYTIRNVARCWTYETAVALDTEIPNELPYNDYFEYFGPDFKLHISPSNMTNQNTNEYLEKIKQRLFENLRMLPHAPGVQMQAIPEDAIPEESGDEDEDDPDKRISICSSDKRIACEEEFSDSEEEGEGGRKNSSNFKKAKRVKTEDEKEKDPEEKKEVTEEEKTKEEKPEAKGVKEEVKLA
Sequence of Transcription factor E2F1 (Homo sapiens) (Q01094 whole entry): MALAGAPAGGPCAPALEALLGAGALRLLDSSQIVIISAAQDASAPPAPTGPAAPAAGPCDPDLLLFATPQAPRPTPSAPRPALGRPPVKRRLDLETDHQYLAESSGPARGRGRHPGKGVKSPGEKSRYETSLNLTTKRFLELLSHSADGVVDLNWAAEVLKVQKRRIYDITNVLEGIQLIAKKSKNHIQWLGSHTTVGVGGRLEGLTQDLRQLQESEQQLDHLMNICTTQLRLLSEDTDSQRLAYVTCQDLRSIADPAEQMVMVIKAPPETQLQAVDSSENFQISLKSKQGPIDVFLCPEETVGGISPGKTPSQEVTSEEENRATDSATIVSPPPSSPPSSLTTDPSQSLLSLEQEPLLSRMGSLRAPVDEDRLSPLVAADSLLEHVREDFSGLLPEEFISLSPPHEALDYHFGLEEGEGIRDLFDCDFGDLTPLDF

With `CCCCCCCC(=O)SCC/C=C/[C@@H]1CC(=O)NCc2nc(cs2)C2=N[C@@](C)(CS2)C(=O)N[C@@H](C(C)C)C(=O)O1` [LARGAZOLE] the Activity (A549 [1]) was “tde”, the Activity [2] was “inactive” and the Activity (A549 [3]) was “Active”. For the same compound, the Activity (NCI-H460 [4]) was 5.3%, the Activity [5] was “Active” and the IC50 [6] was 140 nM. The Activity [7] was “Active”, the Activity (A549 [8]) was “Active” and the Activity (NCI-H460 [9]) was 10.8%. For the same compound, the IC50 (NCI-H1975) was 83 nM, the “growth inhibition (GI)” value (A549 [10]) was “Active” and the Activity [11] was “Active”. The Activity (A549 [12]) was “Active”, the inhibition [13] was “Active” and the inhibition [14] was “Active”. For the same compound, the inhibition [15] was “Active”, the Activity (A549 [16]) was “<=70%” and the Activity (A549 [17]) was 6.5%. The Activity [18] was “Active”, the Activity [19] was “inactive” and the Activity [20] was “Active”. The IC50 [21] was 520 nM.
